Rows were chosen to be rich in hits. Some 4.5% of all compounds tested hit in one or more screens of this group.
OX1R antag-1: blocks the human orexin 1 receptor | O43613 | CHO/OX1R cells, Fluo-8 calcium fluorescence, orexin A | inhibition, % at 5 µM | 330,000 compounds, 0.43% hits;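 active means inhibition above its plate's threshold, mean inhibition of all tested compounds on the plate plus 3 SD, cut at about 37% in these data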;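 further: 0% = orexin A challenge wells and 100% = SB-334867-A antagonist wells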
CHO parental Ca: counter-screen: ATP calcium response change in parental CHO cells; AID 463079; 330,000 compounds, 0.63% hits; parental CHO-K1, ATP-induced calcium, Fluo-8 fluorescence; inhibition, % at 5.6 µM;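 active means inhibition above that plate's mean sample inhibition plus 3 SD, cut at about 26% in these data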;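 further: 0% = ATP-challenged DMSO wells and 100% = DMSO wells without ATP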
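Material: Parental CHO cells | Reagent: ATP | Compound dosing: Single nominal dose of 5.6 µM per compound | Detection: Intracellular calcium via Fluo-8 no-wash fluorescent dye | Read-out: % inhibition of ATP-induced calcium mobilization | Benchmarks: Low control ATP plus DMSO, high control DMSO only | Replicates: Singlicate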
GPR7 antagonist: antagonists of human GPR7 (neuropeptides B/W receptor 1). 290,000 compounds, 1.1% hits. P48145. inhibition, % at 4.4 µM. GPR7-expressing cells, fluorescence antagonist assay. AID 1861; in the data active means inhibition above about 16%, passing the limit was not always enough;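 further: cells stimulated with the agonist NPW; 0% = agonist with vehicle and 100% = vehicle without agonist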
Target sequence (P48145 whole entry, looked up): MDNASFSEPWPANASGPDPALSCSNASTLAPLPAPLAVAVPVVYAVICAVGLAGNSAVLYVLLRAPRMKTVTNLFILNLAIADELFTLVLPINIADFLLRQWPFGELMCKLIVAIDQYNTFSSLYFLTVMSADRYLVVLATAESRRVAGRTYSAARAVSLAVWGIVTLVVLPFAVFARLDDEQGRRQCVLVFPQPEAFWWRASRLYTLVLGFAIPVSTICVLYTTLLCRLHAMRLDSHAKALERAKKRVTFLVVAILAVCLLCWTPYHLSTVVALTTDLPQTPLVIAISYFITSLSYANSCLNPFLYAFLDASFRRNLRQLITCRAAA
TAAR1 antagonist: antagonists of human TAAR1. CHO RD-HGA16 TAAR1, Fluo-8 calcium fluorescence, antagonist. inhibition, % at 3 µM. 360,000 compounds, 1.5% hits;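 active means inhibition above a per-plate cutoff, the mean inhibition of test compounds on that plate plus 3 SD, cut at about 49% in these data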;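 further: 0% = DMSO plus EC80 beta-PEA response and 100% = DMSO alone without agonist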
Target sequence (Q96RJ0 whole entry, looked up): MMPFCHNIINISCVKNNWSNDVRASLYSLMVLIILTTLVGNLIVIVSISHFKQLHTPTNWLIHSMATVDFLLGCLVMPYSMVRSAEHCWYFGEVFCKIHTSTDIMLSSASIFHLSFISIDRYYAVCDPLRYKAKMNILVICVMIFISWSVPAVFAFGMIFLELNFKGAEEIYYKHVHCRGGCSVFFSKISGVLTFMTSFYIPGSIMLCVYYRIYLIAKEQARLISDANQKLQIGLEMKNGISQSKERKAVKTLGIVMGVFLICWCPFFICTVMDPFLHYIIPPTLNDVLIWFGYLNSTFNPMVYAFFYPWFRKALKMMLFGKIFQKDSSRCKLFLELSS
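Assay system: RD-HGA16 CHO cells with stable hTAAR1 and Gα16 / Reagent: EC80 β-phenethylamine stimulus / Doses: 3 µM, single point / Timing: dye loading 75 min at 37 °C, then 30 min room temperature / Measured by: Fluo-8 intracellular calcium dye fluorescence, real-time kinetic reads / Controls: vehicle wells and EC80 agonist wells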
OX1R antag-2: antagonists of human orexin 1 receptor (OX1R); O43613; OX1R-expressing cells, FRET antagonist read-out; inhibition, % at 6.6 µM; 330,000 compounds, 1.8% hits; AID 485270; in the data active means inhibition mostly above about 38%, no sharp cut-off; inactive means mostly below about 40%;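 further: 0% = agonist challenge alone and 100% = reference antagonist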
TAAR1 agonist: human TAAR1 agonism | Q96RJ0 | CHO RD-HGA16 TAAR1, Fluo-8 calcium fluorescence; vehicle wells 0%, saturating PEA agonist 100% | activation, % at 3 µM | 360,000 compounds, 0.99% hits | AID 624467;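 active means activation above the mean activation of all test compounds in the run plus 3 SD, cut at about 38% in these data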
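Test system: RD-HGA16 (CHO) cells co-expressing Gα16 and hTAAR1 | Doses: Single dose, 3 µM | Schedule: 17-24 h seeding, 75 min 37 °C dye, 30 min RT | Evaluation: % activation from peak over basal fluorescence ratio, DMSO-to-PEA scaled | Technique: Kinetic Fluo-8 calcium fluorescence | Benchmarks: Low control DMSO, high control PEA (EC100)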
TAAR1 nonsel count: counter-screen for TAAR1 antagonists: nonselective antagonists; AID 651780; counterscreen cell line, calcium fluorescence, antagonist mode; 2,400 compounds, 77% hits; shares compounds with TAAR1 antagonist; inhibition, % at 3 µM; in the data active means inhibition above about 22%;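 further: CHO-Ga16 host cells stimulated with ATP at an EC80 level; 0% = agonist EC80 plus vehicle and 100% = vehicle without agonist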
TAAR1 antag conf: confirmation of human TAAR1 antagonists; TAAR1-expressing cells, fluorescence antagonist read-out; shares compounds with TAAR1 antagonist; inhibition, % at 3 µM; AID 651785; 2,400 compounds, 40% hits; in the data active means inhibition above about 49%;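 further: CHO-Ga16 host cells challenged with agonist PEA near its EC80; 0% = agonist at EC80 plus vehicle and 100% = vehicle with no agonist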
Ga16 nonsel ag: counter-screen for TAAR1 antagonists: nonselective Ga16 agonists | activation, % at 3 µM | Ga16-expressing cells, calcium fluorescence, agonist counterscreen | shares compounds with TAAR1 antagonist | 2,400 compounds, 18% hits | AID 651953; in the data active means activation above about 12%;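 further: 0% = vehicle wells and 100% = saturating stimulus response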
TAAR1 ag count: TAAR1 agonism, antagonist counter-screen | shares compounds with TAAR1 antagonist | hTAAR1 cell line, fluorescence activation, agonist mode | activation, % at 3 µM | 2,400 compounds, 2% hits | AID 651955; in the data active means activation above about 37%;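 further: CHO cells stably expressing TAAR1 with calcium dye readout; 0% = DMSO vehicle and 100% = full agonist response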
* marks the source's active call; other numbers are inactive results; · = no result shown.

SMILES	OX1R antag-1	CHO parental Ca	GPR7 antagonist	TAAR1 antagonist	OX1R antag-2	TAAR1 agonist	TAAR1 nonsel count	TAAR1 antag conf	Ga16 nonsel ag	TAAR1 ag count
COc1ccc(N2CCN(C(=S)Nc3ccccc3)CC2)cc1	-10.7	-5.3	-11.5	-0.7	6.9	0.6	·	·	·	·
Cc1ccc(-c2noc(CNC(=O)COc3ccccc3C)n2)cc1	-19.0	-2.6	-2.2	-25.0	8.5	-1.8	·	·	·	·
CCCCOc1ccc(Cl)cc1CSc1nnc(CC)n1N	-15.5	-17.8	14.8	9.8	14.9	8.6	·	·	·	·
CCCCCCC(=O)NNC(=O)c1c(O)c2ccccc2n(CC)c1=O	-37.3	-25.5	7.0	0.1	21.7	20.9	·	·	·	·
COc1cc(C#N)ccc1OCC(=O)Nc1cccc(S(=O)(=O)N(C)c2ccccc2)c1	·	·	·	73.6*	·	12.2	35.8*	48.7*	10.1	7.2
CC(=O)c1cccc(NC(=O)C2CC(=O)N(Cc3ccccc3)C2)c1 (stereo not drawn)	-18.1	8.2	-9.8	8.2	8.5	1.0	·	·	·	·
O=S1(=O)N[C@H](Cc2ccccc2)COc2cc(N3CCCCC3)ccc21	·	·	·	-20.1	·	-1.7	·	·	·	·
COc1cccc(OCCn2cc(C(=O)c3ccco3)c3ccccc32)c1	46.1*	25.8	10.6	70.3*	17.3	8.2	22.5*	46.0	5.0	7.1
CCN(CC)C(=O)[C@H]1C[C@@H]2[C@H](C[C@@H](c3ccccc3)[C@H]1C)N(c1ccc(F)cc1)C(=O)N2CCCOc1ccccc1	·	·	·	68.8*	·	3.6	30.3*	57.8*	5.2	5.4
CCN=C(NCC)SC1CC(=O)N(c2ccc(F)cc2)C1=O (stereo not drawn)	-17.0	-8.9	-3.7	89.7*	10.9	14.3	28.1*	56.9*	9.4	13.9
COc1ccc(-c2ncn(CCc3ccccc3OC)c2CC(C)C)cc1	·	·	·	32.9	·	21.3	·	·	·	·
Cc1ccc(OCC(=O)Nc2sc3c(c2C#N)CCC3)cc1	-40.4	-18.2	0.2	50.8*	26.3	-0.1	0.4	-6.6	-0.6	-0.4
C#CCNC(=O)C1=C[C@H](c2csc3ccccc23)C[C@H](OCc2ccc(CO)cc2)O1	-8.3	-2.1	-10.6	64.8*	3.5	30.6	24.1*	40.5	9.4	10.2
O=C(NCCCCc1ccccc1)C1CC(c2ccc(C(F)(F)F)cc2)=NO1 (stereo not drawn)	-8.1	2.8	·	84.3*	31.6	28.0	23.0*	18.4	3.4	3.4
CC(=O)c1c(C)nc2ccccc2c1N	-21.6	-13.3	-11.9	-6.1	17.7	12.8	·	·	·	·
Nc1ncnc2c1ncn2[C@@H]1O[C@H](C(=O)N[C@@H](CO)Cc2ccccc2)[C@@H](O)[C@H]1O	·	·	·	-10.4	·	1.6	·	·	·	·
COc1ccc(S(=O)(=O)N(Cc2cccnc2)Cc2cc3ccccc3[nH]c2=O)cc1	-25.0	-27.2	-2.2	51.1*	8.7	11.2	15.1	25.4	6.0	4.3
OC(CNC1Cc2ccccc2C1)COc1ccc(Cl)cc1 (stereo not drawn)	-24.8	-11.9	-0.8	8.3	30.0	8.9	·	·	·	·
CCOc1ccc(C(=O)Nc2ccccc2N2CCN(C(=O)c3ccccc3)CC2)cc1[N+](=O)[O-]	-9.3	-14.3	-6.3	66.9*	7.8	8.4	24.9*	45.3	8.5	7.5
COc1ccc(-c2csc3nc(C)n(-n4cccc4)c(=O)c23)cc1	-16.1	-13.9	-9.9	0.6	18.1	2.4	·	·	·	·
C(=N/Nc1nc(-c2ccccc2)cc(-c2ccccc2)n1)/c1cccnc1	-26.3	-18.0	-11.3	65.2*	46.5	11.2	31.3*	52.5*	3.7	3.0
Cc1ccc(NC(=O)NNC(=O)CSC2CCc3ccccc32)c(C)c1 (stereo not drawn)	·	·	·	-21.1	·	-1.8	·	·	·	·
CCNC(=S)N/N=C/c1cccc(OCc2c(F)cccc2Cl)c1	-24.0	-26.1	-14.7	56.8*	11.1	5.5	13.1	47.0	10.9	12.2
O=C(CN1c2cccc3cccc(c23)S1(=O)=O)Nc1ccc(F)c(F)c1F	-31.4	-15.3	·	103.5*	0.6	2.2	9.2	11.7	3.8	4.9
COc1ccccc1CNC(=O)COC(=O)c1c[nH]c2ccccc12	·	·	·	10.8	·	31.9	·	·	·	·
SMILES	OX1R antag-1	CHO parental Ca	GPR7 antagonist	TAAR1 antagonist	OX1R antag-2	TAAR1 agonist	TAAR1 nonsel count	TAAR1 antag conf	Ga16 nonsel ag	TAAR1 ag count
CCOc1ccc(S(=O)(=O)N(CC(=O)NCc2cccnc2)c2ccc(F)cc2)cc1	-36.5	-15.8	-13.2	64.9*	4.8	19.8	28.7*	49.3*	12.8*	15.9
[2H]c1c([2H])c([2H])c(-c2nc(N3CCCCCC3)sc2C(=O)c2ccccc2)c([2H])c1[2H]	0.3	-11.3	4.0	61.9*	10.6	14.7	11.4	16.0	0.3	0.6
COC(CNC(=O)C1CCN(S(=O)(=O)c2cccc3nsnc23)CC1)OC	-7.6	1.3	-7.9	-19.0	36.5	2.5	·	·	·	·
Cc1ccc(NC(=O)c2ccc(S(=O)(=O)N3CCC(C)CC3)cc2)cc1	-11.7	-2.6	-5.1	79.0*	6.1	29.4	0.3	-4.4	1.5	-1.9
COc1cccc(N2CCN(CC(=O)Nc3ccccc3C(=O)NCc3ccccc3)CC2)c1	-7.4	-22.6	·	66.1*	1.5	29.0	24.4*	56.2*	8.4	14.9
CCN(CC)c1ccc(/C=C(\C#N)C(N)=O)cc1	·	·	-8.6	11.1	·	4.5	·	·	·	·
COc1ccc(O)c(/C=N/NC(=S)NCCc2ccccc2)c1	-16.6	0.0	-21.1	53.9*	20.1	21.6	27.1*	56.5*	14.8*	43.9*
CCOC(=O)Cc1n[nH]c(=O)c2ccccc12	-1.6	-6.6	-7.0	2.1	13.4	8.6	·	·	·	·
NC(=O)c1ccc(NC(=O)CCN=C2NS(=O)(=O)c3ccccc32)cc1	-10.9	-7.2	·	1.1	24.0	-0.2	·	·	·	·
CC(=O)c1c(C)[nH]c(C(=O)COC(=O)c2c(-c3ccccc3)noc2C)c1C	-3.9	-22.1	·	9.3	5.1	7.7	·	·	·	·
O=C(c1cccc(OC2CCN(Cc3ccc(F)cc3)CC2)c1)N1CCCC1	·	·	-1.8	-8.0	·	-0.6	·	·	·	·
